# Source: PubChem (Sanford-Burnham Center for Chemical Genomics)
# A selection: hits, their analogues and other compounds. The true share with any hit is near 1.5%.
# CXCR6 inh: CXCR6 (human) receptor inhibition | O00574 | CHO-K1 PathHunter CXCR6 beta-arrestin, luminescence | inhibition, % at 20 µM | 360,000 tested, 0.36% active | AID 602244; in the data active means inhibition above about 34%, passing the limit was not always enough;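 further: antagonist mode with CXCL16 agonist at 10 nM final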
# CCR6 antagonist: blocks CCL20-driven beta-arrestin recruitment at human CCR6. P51684. 340,000 tested, 0.49% active. CHO-K1 CCR6 PathHunter beta-arrestin, luminescence, CCL20-stimulated. AID 493098. inhibition, % at 20 µM;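 active means compounds whose inhibition of the agonist-driven luminescence signal at 20 µM reaches about 50%, limit read from the data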;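 further: cells stimulated with CCL20 at 14 nM final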
# Target sequence (P51684 whole entry, looked up): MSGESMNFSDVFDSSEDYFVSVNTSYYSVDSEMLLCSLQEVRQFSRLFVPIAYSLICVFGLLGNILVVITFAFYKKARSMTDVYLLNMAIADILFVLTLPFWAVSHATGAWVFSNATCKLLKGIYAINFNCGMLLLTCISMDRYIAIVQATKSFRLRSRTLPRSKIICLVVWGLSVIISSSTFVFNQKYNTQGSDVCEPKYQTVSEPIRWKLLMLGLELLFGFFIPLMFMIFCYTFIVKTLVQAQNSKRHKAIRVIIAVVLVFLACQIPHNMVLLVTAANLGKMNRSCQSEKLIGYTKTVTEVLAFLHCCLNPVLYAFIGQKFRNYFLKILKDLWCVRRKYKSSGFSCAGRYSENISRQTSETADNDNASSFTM
# APJ ag: activates the human apelin receptor APJ. activation, % at 20 µM. AID 2520. CHO-K1 APJ PathHunter beta-arrestin, luminescence; 0% DMSO wells, 100% apelin. 330,000 tested, 0.11% active;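 active means activation more than six SD over the plate average, tested at 20 µM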
#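 Assay system – PathHunter CHO-K1 APJ (AGTRL-1) beta-arrestin reporter cells · Compound – one dose, 20 µM compound, 1% DMSO · Timing – compound 90 min 25 °C, reagent 1 h · Measured by – luminescence from split beta-galactosidase complementation, Galacton Star/Emerald II substrate · Measure – beta-arrestin recruitment to APJ as agonist activity, luminescent signal · Benchmarks – DMSO vs Apelin-13 10 nM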
# EBI2 block: EBI2 (human) antagonism; EBI2 beta-arrestin recruitment, luminescence, 7a,25-OHC stimulated; P32249; inhibition, % at 5 µM; 360,000 tested, 0.81% active; AID 651636; in the data active means inhibition above about 38%;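 further: enzyme fragment complementation signal reports receptor beta-arrestin coupling in cells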
# APJ antag: antagonists of human APJ apelin receptor; P35414; inhibition, % at 20 µM; 330,000 tested, 0.32% active; CHO-K1 APJ beta-arrestin complementation, luminescence;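 active means inhibition above about 40% at 20 µM, limit read from the data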;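 further: cells challenged with 10 nM apelin-13 agonist together with compound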
# Numbers stand for hits; 0 = inactive; - = not tested or not shown.
SMILES,CXCR6 inh,CCR6 antagonist,APJ ag,EBI2 block,APJ antag
CN(C(=O)c1cc2ccccc2o1)c1c(N)n(Cc2ccccc2)c(=O)[nH]c1=O,0,0,0,0,0
CCc1ccc(C2C(C#N)=C(N)C(C#N)(C#N)C3=CCC(C(C)(C)C)CC32)cc1 (centres undefined),42,68,0,0,0
CCCCN(C)c1c(C)nc2ccc(C(=O)N3CCN(C(C)=O)CC3)cn12,0,-,-,0,-
Cc1ccccc1N1C(=O)CC(Sc2nnc(-c3ccccc3)o2)C1=O (centres undefined),52,-,0,0,0
CCn1nc(C)c(CNC(=O)c2ccc(OC3CCN(Cc4ccccn4)CC3)cc2)c1C,0,0,0,0,0
Cc1cc(NCc2ccccn2)n2nc(C)c(-c3ccc(Cl)cc3)c2n1,0,51,0,0,0
COc1cc(NC(=O)CCn2c(=S)[nH]c3ccccc3c2=O)cc(OC)c1OC,0,-,-,0,-
O=S(=O)(NNc1cccc(Cl)n1)c1ccc(Cl)cc1,0,0,0,0,0
CC(C)(C)n1nnnc1C(c1ccccc1)N1CCN(C(=O)C2CCCO2)CC1 (centres undefined),0,-,-,0,-
CC(=O)NC12CC3CC(C1)CC(C(=O)N1CCN(S(=O)(=O)c4ccc(C(C)C)cc4)CC1)(C3)C2,0,0,0,0,0
N#C/C(=C\c1ccc(-c2ccccc2[N+](=O)[O-])o1)C(=O)Nc1nc(-c2cccs2)cs1,0,51,0,0,0
O=[N+]([O-])c1ccc(Nc2ccccc2)c2nonc12,0,51.3,0,0,51.7
CN1CCN(C(c2ccc(Cl)cc2)c2cc(Cl)c3cccnc3c2O)CC1 (centres undefined),0,63.3,0,0,0
COC(=O)c1cc(NC(=O)c2cc3ccccc3o2)cc(C(=O)OC)c1,0,0,0,0,0
CC1CCCN(C(=O)COC(=O)C2CCN(S(=O)(=O)c3ccc4c(c3)OCCO4)CC2)C1 (centres undefined),0,0,0,0,0
CC(=O)Nc1ccc(C(=O)OCC(=O)c2ccc(S(=O)(=O)N3CCCCC3)cc2)cc1,0,0,0,0,0
CCCCCCCCn1ccc(=N)cc1,0,0,0,0,0
CN1CCN(C(=O)c2ccc3ccccc3c2)CC1,0,0,0,0,0
COc1ccc(S(=O)(=O)N2CCOCC2)cc1NC(=O)[C@@H]1CCCN1C(=O)c1cccs1,0,96,0,0,0
Cc1[nH][nH]c(=O)c1C(c1c(C)[nH][nH]c1=O)c1cn(Cc2ccc(F)cc2)c2ccccc12,62,79,-,0,-
Cc1cc(Cl)ccc1N=c1ssnc1Cl,0,0,0,38,0
COc1cc2cc(C(c3nnnn3C3CCCC3)N3CCCCC3)c(=O)[nH]c2cc1OC (centres undefined),0,0,0,0,0
Cc1[nH]n(-c2ccccc2)c(=O)c1N=Nc1ccc(C(=O)O)cc1,0,0,0,0,0
CN(C)c1ccc(Cc2cc3c(O)ccc(O)c3cc(Cc3ccc(N(C)C)cc3)c2=O)cc1,34.3,-,-,0,-
COC(=O)c1cc(=O)n(Cc2ccco2)c(=Nc2ccc(F)c(Cl)c2)s1,0,0,0,55,0
SMILES,CXCR6 inh,CCR6 antagonist,APJ ag,EBI2 block,APJ antag
O=C(N/N=C/c1cc([N+](=O)[O-])ccc1O)C12CC3CC(CC(C3)C1)C2,0,71.2,0,79.2,0
O=C(N/C(=C/c1ccc(F)cc1)C(=O)N1CCCCC1)c1ccco1,0,0,0,0,0
CCc1ccc2nc(Nc3nc(COC)cc(=O)[nH]3)nc(C)c2c1,0,0,0,0,0
O=C1C=C(c2c(O)ccc3ccccc23)c2ccccc2C1=O,46,0,-,0,-
COc1cc(/C=C2/CCC/C(=C\c3cc(O)c(OC)c(Cl)c3)C2=O)cc(Cl)c1O,0,74,0,0,0
NC(=O)OCC(O)COc1ccc(Cl)cc1 (centres undefined),0,0,0,0,0
COc1ccc(NC(=O)c2cc(S(=O)(=O)N3CCc4ccccc43)cn2C)c(OC)c1,0,0,0,66,0
NNc1ccc2c(C(F)(F)F)cc(C(F)(F)F)nc2n1,0,0,0,0,0
O=C(c1ccccc1)c1cc(Cl)ccc1N1C(=O)C=CC1=O,61,106,-,0,-
C/C(=N/Nc1ccc(C(=O)c2c(C)cc3ccccn23)cc1[N+](=O)[O-])c1ccc(O)cc1,37,0,-,0,-
